# Assay results published in ChEMBL document CHEMBL3804796, “Discovery of Novel 3,3-Disubstituted Piperidines as Orally Bioavailable, Potent, and Efficacious HDM2-p53 Inhibitors” (ACS Med Chem Lett, 2016).
# The source made the active and inactive calls. The rule behind the calls is not given here.
# Columns and labels:
# A2780 = assay: Antitumor activity against human A2780 cells xenografted in nude mouse harboring wild type p53 assessed as tumor growth inhibition at 50 mg/kg, po bid continuously for 15 days relative to control; assay type: functional; settings: 360 h, read-out: TGI
# Procedure, shortened: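 Wild-type p53 mice bearing A2780 ovarian xenografts. The test agent was given at 50 mg/kg orally twice daily, continuously. Docetaxel was given at 40 mg/kg ip weekly, twice in total. Each was given alone and in combination. Read-out was tumor growth inhibition.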
# SJSA-1 [1] = assay: Antitumor activity against human SJSA1 cells xenografted in nude mouse assessed as tumor growth inhibition at 100 mg/kg, po qd continuously for 30 days; assay type: functional, organism-based
# Procedure, shortened: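 Nude mice bearing SJSA-1 osteosarcoma xenografts, 5 per group, dosed orally in 20% HPBCD. Schedules were either continuous daily or intermittent (3 days on, 4 days off), at 100 and 200 mpk. Tumor volume and body weight followed against a vehicle control group.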
# KU812 = assay: Antiproliferative activity against human KU812 cells expressing wild type p53 after 72 hrs by CellTitre-Glo assay; assay type: functional, cell-based
# Procedure, shortened: (§1)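 Cell lines exposed to compound for 72 h; viability read by CellTiter-Glo and IC50 derived. p53 coding-region mutation status of each line established by direct sequencing.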
# ACHN = assay: Antiproliferative activity against human ACHN cells expressing wild type p53 after 72 hrs by CellTitre-Glo assay; assay type: functional, cell-based; procedure, shortened: as §1
# WM-115 = assay: Antiproliferative activity against human WM115 cells expressing wild type p53 after 72 hrs by CellTitre-Glo assay; assay type: functional, cell-based; procedure, shortened: as §1
# MOLT-4 = assay: Antiproliferative activity against human MOLT4 cells expressing wild type p53 after 72 hrs by CellTitre-Glo assay; assay type: functional, cell-based; procedure, shortened: as §1
# [2] = Antiproliferative activity against human SJSA1 cells expressing wild type p53 after 72 hrs by CellTitre-Glo assay; settings: SJSA-1, 72 h
# [3] = Fraction unbound in monkey plasma; assay type: ADME, cell-free, Macaca mulatta; settings: rhesus monkey
# MOLM-13 = assay: Antiproliferative activity against human MOLM13 cells expressing wild type p53 after 72 hrs by CellTitre-Glo assay; assay type: functional, cell-based; procedure, shortened: as §1
# [4] = Clearance in mouse at 2 mg/kg, iv; assay type: ADME, organism-based; settings: in vivo
# DOHH-2 = assay: Antiproliferative activity against human DOHH2 cells expressing wild type p53 after 72 hrs by CellTitre-Glo assay; assay type: functional, cell-based; procedure, shortened: as §1
# A549 [5] = assay: Antitumor activity against human A549 cells xenografted in nude mouse assessed as tumor growth inhibition at 100 mg/kg, po qd administered with cycle of 3 days on, 4 days off for 30 days relative to control; assay type: functional; settings: read-out: TGI
# Procedure, shortened: (§2)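 Mice bearing A549 NSCLC xenografts. The test agent was given orally, either daily or intermittently (daily for 3 days, then 4 days off). Paclitaxel was given at 20 mg/kg ip weekly, alone or in combination. Read-out was tumor growth inhibition.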
# ZR-75-1 = assay: Antiproliferative activity against human ZR-75-1 cells expressing wild type p53 after 72 hrs by CellTitre-Glo assay; assay type: functional, cell-based; procedure, shortened: as §1
# SR = assay: Antiproliferative activity against human SR cells expressing wild type p53 after 72 hrs by CellTitre-Glo assay; assay type: functional, cell-based; procedure, shortened: as §1
# A549 [6] = assay: Antitumor activity against human A549 cells xenografted in nude mouse assessed as tumor growth inhibition at 100 mg/kg, po qd administered with cycle of 3 days on, 4 days off for 30 days coadministered with 20 mg/kg, ip once weekly paclitaxel relative to control; assay type: functional; procedure, shortened: as §2
# CMLT1 = assay: Antiproliferative activity against human CMLT1 cells expressing wild type p53 after 72 hrs by CellTitre-Glo assay; assay type: functional, cell-based; procedure, shortened: as §1
# NCI-H292 = assay: Antiproliferative activity against human NCI-H292 cells expressing wild type p53 after 72 hrs by CellTitre-Glo assay; assay type: functional, cell-based; procedure, shortened: as §1
# UACC-62 = assay: Antiproliferative activity against human UACC62 cells expressing wild type p53 after 72 hrs by CellTitre-Glo assay; assay type: functional, cell-based; procedure, shortened: as §1
# CWR22R = assay: Antiproliferative activity against human 22Rv1 cells expressing wild type p53 after 72 hrs by CellTitre-Glo assay; assay type: functional, cell-based; procedure, shortened: as §1
# A-375 = assay: Antiproliferative activity against human A375 cells expressing wild type p53 after 72 hrs by CellTitre-Glo assay; assay type: functional, cell-based; procedure, shortened: as §1
# SJSA-1 [7] = assay: Selectivity ratio of IC50 for p53 null human H1299 cells to IC50 for human SJSA1 cells expressing wild type p53; assay type: functional
# Procedure, shortened: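 Ratio of two IC50s, each from a 72 h CellTiter-Glo viability assay. p53 coding-region status was confirmed by direct sequencing. The ratio is p53-mutant (SK-UT-1) or p53-null (H1299) IC50 divided by wild-type p53 (SJSA-1 or HCT116) IC50.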
# LNCaP = assay: Antiproliferative activity against human LNCAP cells expressing wild type p53 after 72 hrs by CellTitre-Glo assay; assay type: functional, cell-based; procedure, shortened: as §1
# CESS = assay: Antiproliferative activity against human CESS cells expressing wild type p53 after 72 hrs by CellTitre-Glo assay; assay type: functional, cell-based; procedure, shortened: as §1
# SK-UT-1 = assay: Antiproliferative activity against human SK-UT-1 cells harboring mutant p53 after 72 hrs by CellTitre-Glo assay; assay type: functional, cell-based; settings: SK-UT-1, 72 h
# Procedure, shortened: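 Cancer cell lines of known p53 coding-region status (checked by direct sequencing) were exposed to the compound for 72 h. Viability was read with CellTiter-Glo, and the IC50 was taken from these readings.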
# MCF7 = assay: Antiproliferative activity against human MCF7 cells expressing wild type p53 after 72 hrs by CellTitre-Glo assay; assay type: functional, cell-based; procedure, shortened: as §1
# MES-SA = assay: Antiproliferative activity against human MES-SA cells expressing wild type p53 after 72 hrs by CellTitre-Glo assay; assay type: functional, cell-based; procedure, shortened: as §1
# Mus musculus = assay: Toxicity in nude mouse xenografted with human SJSA1 cells assessed as body weight loss at 100 to 200 mg/kg, po qd continuously for 30 days; assay type: organism-based, SJSA-1; settings: in vivo, 720 h
# Procedure, shortened: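 Nude mice bearing SJSA-1 osteosarcoma xenografts, n = 5 per group. Dosing was oral in 20% HPBCD, either continuous daily at 100 and 200 mpk or intermittent (daily for 3 days on, 4 days off). Body weight was compared against a vehicle-control group.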
# Cytochrome P450 1A2 = Cytochrome P450 1A2 (Homo sapiens, UniProt P05177); assay: Inhibition of CYP1A2 (unknown origin); assay type: ADME
# SJSA-1 [8] = assay: Induction of apoptosis in human SJSA1 cells assessed as caspase 3/7 activation; assay type: functional, cell-based
# Cytochrome P450 2D6 = Cytochrome P450 2D6 (Homo sapiens, UniProt P10635); assay: Inhibition of CYP2D6 (unknown origin); assay type: ADME
# [9] = Antitumor activity against human SJSA1 cells xenografted in nude mouse assessed as tumor growth inhibition at 100 mg/kg, po qd administered with cycle of 3 days on, 4 days off for 30 days relative to control; assay type: functional; settings: SJSA-1, po, read-out: TGI
# Procedure, shortened: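 Nude mice bearing SJSA-1 osteosarcoma xenografts, n = 5 per group. Oral dosing in 20% HPBCD, given either intermittently (daily, 3 days on/4 days off) or continuously daily. Body weight was monitored against a vehicle control group.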
# A498 = assay: Antiproliferative activity against human A498 cells expressing wild type p53 after 72 hrs by CellTitre-Glo assay; assay type: functional, cell-based; procedure, shortened: as §1
# NCI-H460 = assay: Antiproliferative activity against human NCI-H460 cells expressing wild type p53 after 72 hrs by CellTitre-Glo assay; assay type: functional, cell-based; procedure, shortened: as §1
# Daudi = assay: Antiproliferative activity against human Daudi cells expressing wild type p53 after 72 hrs by CellTitre-Glo assay; assay type: functional, cell-based; procedure, shortened: as §1
# Chain of Cytochrome P450 1A2 (P05177 whole entry): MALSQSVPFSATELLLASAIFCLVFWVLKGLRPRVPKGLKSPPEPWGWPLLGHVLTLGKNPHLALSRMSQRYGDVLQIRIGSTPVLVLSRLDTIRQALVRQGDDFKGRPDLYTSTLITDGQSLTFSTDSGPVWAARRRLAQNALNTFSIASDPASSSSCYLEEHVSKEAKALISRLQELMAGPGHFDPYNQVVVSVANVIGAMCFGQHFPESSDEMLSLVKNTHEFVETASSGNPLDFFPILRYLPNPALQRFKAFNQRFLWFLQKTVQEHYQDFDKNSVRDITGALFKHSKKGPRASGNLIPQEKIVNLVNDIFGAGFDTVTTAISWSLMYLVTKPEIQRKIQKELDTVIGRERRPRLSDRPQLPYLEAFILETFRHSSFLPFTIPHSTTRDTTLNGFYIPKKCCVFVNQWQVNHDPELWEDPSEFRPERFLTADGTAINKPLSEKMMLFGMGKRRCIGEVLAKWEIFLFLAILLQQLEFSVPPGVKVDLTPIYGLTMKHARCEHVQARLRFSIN
# Chain of Cytochrome P450 2D6 (P10635 whole entry): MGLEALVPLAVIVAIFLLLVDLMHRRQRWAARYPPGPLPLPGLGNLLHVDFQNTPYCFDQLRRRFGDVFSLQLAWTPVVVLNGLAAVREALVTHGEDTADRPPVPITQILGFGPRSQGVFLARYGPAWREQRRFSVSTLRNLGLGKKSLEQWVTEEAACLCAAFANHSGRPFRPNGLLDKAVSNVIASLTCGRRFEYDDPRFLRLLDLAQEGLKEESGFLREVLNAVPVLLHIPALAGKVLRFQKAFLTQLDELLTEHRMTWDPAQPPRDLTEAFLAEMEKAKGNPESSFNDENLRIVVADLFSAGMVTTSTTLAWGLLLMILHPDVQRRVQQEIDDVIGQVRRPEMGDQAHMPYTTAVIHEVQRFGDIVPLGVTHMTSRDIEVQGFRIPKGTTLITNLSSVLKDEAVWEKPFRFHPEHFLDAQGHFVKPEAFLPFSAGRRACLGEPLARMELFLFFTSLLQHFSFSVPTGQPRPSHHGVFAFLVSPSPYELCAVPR
compound,measurement,setting,value
CCC[C@H]1N(C(=O)c2cnccc2C(F)(F)F)CCC[C@@]1(Oc1csc(C(F)(F)F)c1)C(=O)N1CCN(c2ccccc2OCCCC(=O)O)CC1,inhibition in vivo at 50 mg/kg,A2780,41%
same,TGI,SJSA-1 [1],Active
same,Activity,KU812,Active
same,Activity,ACHN,Active
same,Activity,WM-115,Active
same,Activity,MOLT-4,Active
same,IC50,[2],80 nM
same,fraction unbound,[3],0.05
same,Activity,MOLM-13,Active
same,clearance,[4],133 mL/min/kg
same,Activity,DOHH-2,Active
same,inhibition in vivo at 100 mg/kg,A549 [5],27%
same,Activity,ZR-75-1,Active
same,Activity,SR,Active
same,TGI,A549 [6],85%
same,Activity,CMLT1,Active
same,Activity,NCI-H292,Active
same,Activity,UACC-62,Active
same,Activity,CWR22R,Active
same,Activity,A-375,Active
same,Ratio IC50,SJSA-1 [7],>500
same,Activity,LNCaP,Active
same,Activity,CESS,Active
same,IC50,SK-UT-1,> 50000 nM
same,Activity,MCF7,Active
same,Activity,MES-SA,Active
same,Activity,Mus musculus,Non-toxic
same,IC50,Cytochrome P450 1A2,> 50000 nM
same,IC50,SJSA-1 [8],90 nM
same,IC50,Cytochrome P450 2D6,> 50000 nM
same,inhibition in vivo at 100 mg/kg,[9],31%
same,Activity,A498,Active
same,Activity,NCI-H460,Active
same,Activity,Daudi,Active
